Active and inactive are the calls of the source. The rule behind the calls is not given here.
Key:
[1] = molecular target: T1, Inhibitor of nuclear factor kappa-B kinase subunit beta (Homo sapiens, UniProt O14920); assay: Inhibition of IKKbeta (unknown origin)
T1 sequence (O14920 whole entry): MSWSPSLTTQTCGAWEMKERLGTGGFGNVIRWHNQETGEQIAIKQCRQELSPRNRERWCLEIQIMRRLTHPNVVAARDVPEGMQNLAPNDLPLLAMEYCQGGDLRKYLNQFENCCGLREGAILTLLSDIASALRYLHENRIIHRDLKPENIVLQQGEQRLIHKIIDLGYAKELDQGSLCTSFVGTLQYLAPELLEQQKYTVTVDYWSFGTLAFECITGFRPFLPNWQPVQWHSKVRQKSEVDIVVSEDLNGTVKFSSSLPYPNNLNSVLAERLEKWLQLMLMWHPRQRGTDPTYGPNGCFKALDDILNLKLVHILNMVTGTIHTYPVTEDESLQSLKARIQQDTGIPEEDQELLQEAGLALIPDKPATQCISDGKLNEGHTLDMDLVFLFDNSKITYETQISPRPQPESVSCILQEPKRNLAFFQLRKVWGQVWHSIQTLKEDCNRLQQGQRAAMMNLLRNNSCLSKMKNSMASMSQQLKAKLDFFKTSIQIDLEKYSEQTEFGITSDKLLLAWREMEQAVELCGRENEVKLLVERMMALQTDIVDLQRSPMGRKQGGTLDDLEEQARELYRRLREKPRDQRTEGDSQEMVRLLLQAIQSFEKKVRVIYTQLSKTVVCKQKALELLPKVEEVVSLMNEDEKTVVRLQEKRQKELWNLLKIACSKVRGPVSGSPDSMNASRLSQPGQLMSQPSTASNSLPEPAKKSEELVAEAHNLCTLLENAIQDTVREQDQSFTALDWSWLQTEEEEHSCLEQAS

RAW264.7 [2] = assay: Antiinflammatory activity against mouse RAW264.7 cells assessed as inhibition of LPS induced nitrite accumulation at 1 to 5 uM preincubated for 6 hrs followed by LPS challenge measured after 18 hrs by Griess reagent based assay; type: functional, cell-based
Summary of the method: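 Cells seeded at 1 × 10^5 cells/ml and grown 24 h, then pretreated 6 h with compound at 1, 2 or 5 µM. LPS 100 ng/ml added for a further 18 h. NO production read as nitrite in the culture medium and compared with the negative control.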

[3] = Lipophilicity, logD of the compound at pH 7.4; type: physicochemical; settings: buffer
RAW264.7 [4] = assay: Antiinflammatory activity against mouse RAW264.7 cells assessed as inhibition of LPS induced IL-1alpha production at 5 uM preincubated for 6 hrs followed by LPS challenge measured after 18 hrs; type: functional, cell-based
Summary of the method: (§1)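 Cells cultured in DMEM with 10% FBS and 1% penicillin/streptomycin, pretreated 6 h with compound at 5 µM, then LPS 100 ng/ml for 18 h. Lysates mixed with antibody cocktail and incubated overnight on a blocked mouse cytokine array membrane, then streptavidin-HRP with chemiluminescent detection. Relative protein expression taken from densitometry of scanned images.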

[5] = molecular target: T2, Inhibitor of nuclear factor kappa-B kinase subunit beta (Mus musculus) (UniProt O88351); assay: Inhibition of LPS-induced IKKbeta phosphorylation in mouse RAW264.7 cells preincubated for 6 hrs followed by LPS challenge measured after 30 mins by Western blot method
T2 sequence (whole entry): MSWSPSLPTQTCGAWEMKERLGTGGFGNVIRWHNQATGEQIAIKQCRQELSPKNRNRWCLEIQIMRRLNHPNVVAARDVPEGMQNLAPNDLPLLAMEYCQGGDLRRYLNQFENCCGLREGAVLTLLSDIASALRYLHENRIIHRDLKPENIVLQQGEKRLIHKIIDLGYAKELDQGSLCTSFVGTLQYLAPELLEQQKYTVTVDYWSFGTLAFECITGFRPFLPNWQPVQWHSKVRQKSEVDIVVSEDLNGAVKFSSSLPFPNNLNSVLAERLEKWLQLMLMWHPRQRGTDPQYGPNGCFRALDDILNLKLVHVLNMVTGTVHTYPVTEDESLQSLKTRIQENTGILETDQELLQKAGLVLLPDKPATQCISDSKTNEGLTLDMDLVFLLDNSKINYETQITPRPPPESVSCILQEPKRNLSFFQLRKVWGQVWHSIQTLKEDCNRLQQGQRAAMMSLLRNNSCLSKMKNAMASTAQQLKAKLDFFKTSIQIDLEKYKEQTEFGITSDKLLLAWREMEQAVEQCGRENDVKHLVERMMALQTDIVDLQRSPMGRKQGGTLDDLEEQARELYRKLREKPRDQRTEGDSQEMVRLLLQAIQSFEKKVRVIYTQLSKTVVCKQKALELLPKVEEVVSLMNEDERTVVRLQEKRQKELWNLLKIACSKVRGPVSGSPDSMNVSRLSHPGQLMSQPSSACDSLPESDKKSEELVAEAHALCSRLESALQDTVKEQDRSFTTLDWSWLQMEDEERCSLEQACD

RAW264.7 [6] = assay: Antiinflammatory activity against mouse RAW264.7 cells assessed as inhibition of LPS induced TIMP-1 production at 5 uM preincubated for 6 hrs followed by LPS challenge measured after 18 hrs; type: functional, cell-based; summary of the method: as §1
[7] = molecular target: T2, Inhibitor of nuclear factor kappa-B kinase subunit beta (Mus musculus); assay: Inhibition of LPS-induced IKKbeta-mediated NF-kappa-B p65 phosphorylation in mouse RAW264.7 cells preincubated for 6 hrs followed by LPS challenge measured after 30 mins by ELISA method; type: cell-based
Summary of the method: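 Cells exposed 6 h to compound at 1, 2 and 5 µM, then LPS 100 ng/ml for 30 min. Cytoplasmic phospho-NF-κB p65 measured with an ELISA kit, following the kit instructions.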

RAW264.7 [8] = assay: Antiinflammatory activity against mouse RAW264.7 cells assessed as inhibition of LPS induced TNF-alpha production preincubated for 6 hrs followed by LPS challenge measured after 18 hrs by ELISA method; type: functional, cell-based
Summary of the method: (§2)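 Cells plated at 4 × 10^5 per well and left to attach overnight, then pretreated 6 h with compound (1, 2 and 5 µM) before LPS 100 ng/ml for 18 h. IL-6 and TNF-α measured in cell-free supernatants with a mouse ELISA kit, following the kit instructions.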

RAW264.7 [9] = assay: Antiinflammatory activity against mouse RAW264.7 cells assessed as inhibition of LPS induced IL-6 production preincubated for 6 hrs followed by LPS challenge measured after 18 hrs by ELISA method; type: functional, cell-based; summary of the method: as §2
RAW264.7 [10] = assay: Antiinflammatory activity against mouse RAW264.7 cells assessed as inhibition of LPS induced nitric oxide synthase synthesis preincubated for 6 hrs followed by LPS challenge by western blot method; type: functional, cell-based
[11] = molecular target: T2, Inhibitor of nuclear factor kappa-B kinase subunit beta (Mus musculus); assay: Inhibition of LPS induced IKKbeta-mediated NF-kappa-B p65 nuclear translocation in mouse RAW264.7 cells at 5 uM preincubated for 6 hrs followed by LPS challenge measured after 30 mins by DAPI staining based confocal laser scanning microscopic method; type: cell-based
Summary of the method: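 Pretreatment 6 h with 5 µM compound, then LPS 100 ng/ml for 30 min. Cells fixed in acetone:methanol 1:1 for 10 min, blocked 1 h at room temperature, and incubated overnight at 4 °C with p-NF-κB antibody (1:50). RITC secondary (1:100) applied 1 h, nuclei stained with DAPI, and slides imaged by confocal laser scanning microscopy.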

[12] = molecular target: T2, Inhibitor of nuclear factor kappa-B kinase subunit beta (Mus musculus); assay: Inhibition of LPS-induced IKKbeta-mediated IkappaB-alpha phosphorylation in mouse RAW264.7 cells preincubated for 6 hrs followed by LPS challenge measured after 30 mins by Western blot method
RAW264.7 [13] = assay: Antiinflammatory activity against mouse RAW264.7 cells assessed as inhibition of LPS induced I-TAC production at 5 uM preincubated for 6 hrs followed by LPS challenge measured after 18 hrs; type: functional, cell-based; summary of the method: as §1
RAW264.7 [14] = assay: Antiinflammatory activity against mouse RAW264.7 cells assessed as inhibition of LPS induced SiCAM-1 production at 5 uM preincubated for 6 hrs followed by LPS challenge measured after 18 hrs; type: functional, cell-based; summary of the method: as §1

Row | SMILES | IC50 [1] | also measured
1 | N#Cc1cccc(-c2ccnc(Nc3ccc(S(=O)(=O)NCCO)cc3)n2)c1 | 190 nM | inhibition (RAW264.7 [2]): Active; logD [3]: 1.49
2 | CC(=O)Nc1ccc(Nc2nccc(-c3ccc(Oc4ccccc4N)cc3)n2)cc1 | 4200 nM | 
3 | Nc1ccc(-c2ccnc(Nc3ccc(S(N)(=O)=O)cc3)n2)cc1 | 41 nM | inhibition (RAW264.7 [4]): Active; inhibition [5]: Dose-dependent effect; inhibition (RAW264.7 [6]): Active; inhibition [7]: Dose-dependent effect; inhibition (RAW264.7 [8]): Dose-dependent effect; inhibition (RAW264.7 [9]): Dose-dependent effect; inhibition (RAW264.7 [10]): Dose-dependent effect; inhibition (RAW264.7 [2]): Active; inhibition [11]: Active; inhibition [12]: Dose-dependent effect; inhibition (RAW264.7 [13]): Active; inhibition (RAW264.7 [14]): Active
4 | N#Cc1ccc(Nc2nccc(-c3ccc(Oc4ccccc4N)cc3)n2)cc1 | 6200 nM | 
5 | Nc1ccccc1Oc1ccc(-c2ccnc(Nc3ccc(S(N)(=O)=O)cc3)n2)cc1 | 97 nM | logD [3]: 3.29
6 | NS(=O)(=O)c1ccc(Nc2nccc(-c3ccc(Oc4ccccc4)cc3)n2)cc1 | 1520 nM | 
7 | NS(=O)(=O)c1ccc(Nc2nccc(-c3ccc(Oc4ccccc4[N+](=O)[O-])cc3)n2)cc1 | 34 nM | 
8 | Nc1ccccc1Oc1ccc(-c2ccnc(Nc3ccccc3)n2)cc1 | 11800 nM | 
9 | NC(=O)c1ccc(Nc2nccc(-c3ccc(Oc4ccccc4N)cc3)n2)cc1 | 14200 nM | 
10 | COc1ccc(Nc2nccc(-c3ccc(Oc4ccccc4N)cc3)n2)cc1 | 12000 nM | 
11 | COC(=O)Nc1ccc(Nc2nccc(-c3ccc(Oc4ccccc4[N+](=O)[O-])cc3)n2)cc1 | > 20000 nM | 
12 | Nc1ccccc1Oc1ccc(-c2ccnc(Nc3ccc(S(=O)(=O)Nc4nccs4)cc3)n2)cc1 | 1100 nM | 
13 | Nc1ccc(-c2ccnc(Nc3ccc(S(=O)(=O)NCCO)cc3)n2)cc1 | 53 nM | inhibition (RAW264.7 [2]): Active; logD [3]: 0.58
14 | CC(=O)c1ccc(Nc2nccc(-c3ccc(Oc4ccccc4N)cc3)n2)cc1 | 8100 nM | 
15 | CC(C)(C)OC(=O)NCCOc1ccc(-c2ccnc(Nc3ccc(S(N)(=O)=O)cc3)n2)cc1 | 138 nM | 
16 | NS(=O)(=O)c1ccc(Nc2nccc(-c3ccc(Cl)cc3)n2)cc1 | 19 nM | 
17 | CN(C)c1ccc(Nc2nccc(-c3ccc(Oc4ccccc4N)cc3)n2)cc1 | 28700 nM | 
18 | CS(=O)(=O)Nc1ccc(Nc2nccc(-c3ccc(Oc4ccccc4[N+](=O)[O-])cc3)n2)cc1 | 320 nM | 
19 | Nc1ccccc1Oc1ccc(-c2ccnc(Nc3ccc4ncsc4c3)n2)cc1 | 4600 nM | 
20 | Nc1ccccc1Oc1ccc(-c2ccnc(Nc3cccc(S(N)(=O)=O)c3)n2)cc1 | 1600 nM | 

Now from value to compound, other results behind:

Row | IC50 [1] | SMILES | also measured
21 | 79 nM | CN(C)CCOc1ccc(-c2ccnc(Nc3ccc(S(N)(=O)=O)cc3)n2)cc1 | inhibition (RAW264.7 [2]): Active
22 | 2700 nM | CS(=O)(=O)c1ccc(Nc2nccc(-c3ccc(Oc4ccccc4N)cc3)n2)cc1 | 
23 | > 20000 nM | CCOC(=O)Nc1ccc(Nc2nccc(-c3ccc(Oc4ccccc4[N+](=O)[O-])cc3)n2)cc1 | 
24 | 58 nM | N#Cc1ccc(-c2ccnc(Nc3ccc(S(N)(=O)=O)cc3)n2)cc1 | logD [3]: 3.81
25 | 1100 nM | CNS(=O)(=O)c1ccc(Nc2nccc(-c3ccc(Oc4ccccc4[N+](=O)[O-])cc3)n2)cc1 | 
26 | 34100 nM | Nc1ccccc1Oc1ccc(-c2ccnc(Nc3ccc(Cl)cc3)n2)cc1 | 
27 | > 50000 nM | Cc1ccc(Nc2nccc(-c3ccc(Oc4ccccc4N)cc3)n2)cc1 | 
28 | 111 nM | N#Cc1ccc(-c2ccnc(Nc3ccc(S(=O)(=O)NCCO)cc3)n2)cc1 | 
29 | 65 nM | NCCOc1ccc(-c2ccnc(Nc3ccc(S(N)(=O)=O)cc3)n2)cc1 | inhibition (RAW264.7 [2]): Active; logD [3]: 1.39

— ChEMBL document CHEMBL3872215, “Optimization and biological evaluation of aminopyrimidine-based IκB kinase β inhibitors with potent anti-inflammatory effects” (Eur J Med Chem, 2016)
